# ChEMBL document CHEMBL1127290, “1-(2,5-Dimethoxy-4-(trifluoromethyl)phenyl)-2-aminopropane: a potent serotonin 5-HT2A/2C agonist” (J Med Chem, 1994)
# B1: 5-hydroxytryptamine receptor 2C (Mus musculus), P34968 (protein)
# chain: MVNLGTAVRSLLVHLIGLLVWQFDISISPVAAIVTDTFNSSDGGRLFQFPDGVQNWPALSIVVIIIMTIGGNILVIMAVSMEKKLHNATNYFLMSLAIADMLVGLLVMPLSLLAILYDYVWPLPRYLCPVWISLDVLFSTASIMHLCAISLDRYVAIRNPIEHSRFNSRTKAIMKIAIVWAISIGVSVPIPVIGLRDESKVFVNNTTCVLNDPNFVLIGSFVAFFIPLTIMVITYFLTIYVLRRQTLMLLRGHTEEELRNISLNFLKCCCKKGDEEENAPNPNPDQKPRRKKKEKRPRGTMQAINNEKKASKVLGIVFFVFLIMWCPFFITNILSVLCGKACNQKLMEKLLNVFVWIGYVCSGINPLVYTLFNKIYRRAFSKYLRCDYKPDKKPPVRQIPRVAATALSGRELNVNIYRHTNERVVRKANDTEPGIEMQVENLELPVNPSNVVSERISSV
# B2: 5-hydroxytryptamine receptor 2A (Mus musculus), P35363 (protein)
# chain: MEILCEDNISLSSIPNSLMQLGDDSRLYPNDFNSRDANTSEASNWTIDAENRTNLSCEGYLPPTCLSILHLQEKNWSALLTTVVIILTIAGNILVIMAVSLEKKLQNATNYFLMSLAIADMLLGFLVMPVSMLTILYGYRWPLPSKLCAVWIYLDVLFSTASIMHLCAISLDRYVAIQNPIHHSRFNSRTKAFLKIIAVWTISVGISMPIPVFGLQDDSKVFKEGSCLLADDNFVLIGSFVAFFIPLTIMVITYFLTIKSLQKEATLCVSDLSTRAKLSSFSFLPQSSLSSEKLFQRSIHREPGSYAGRRTMQSISNEQKACKVLGIVFFLFVVMWCPFFITNIMAVICKESCNENVIGALLNVFVWIGYLSSAVNPLVYTLFNKTYRSAFSRYIQCQYKENRKPLQLILVNTIPTLAYKSSQLQVGQKKNSQEDAEPTANDCSMVTLGNQHSEEMCTDNIETVNEKVSCV
# Tests used:
# Assay type in all cases: functional
# [1] = substrate: COc1cc(C(F)(F)F)c(OC)cc1CC(C)N; assay: (§1) The maximum responses of [3H]- inositol monophosphate accumulation in cells expressing the 5-hydroxytryptamine 2C receptor
# Summary of the method: (§2)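 A9 cells expressing cloned 5-HT2C receptor, labelled 18 h with 1 μCi/mL [3H]inositol in inositol-free DMEM with dialysed serum. Compounds given 60 min with 10 mM LiCl in Krebs bicarbonate buffer, then [3H]inositol monophosphate accumulation measured. Expressed as % of the 5-HT (10^-5 M) maximum minus control. Vmax by nonlinear regression. Triplicates in three experiments, mean ± SE.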
# [2] = substrate: COc1cc(C(F)(F)F)c(OC)cc1CCN; assay: as §1; summary of the method: as §2
# [3] = substrate: COc1cc(CC(C)N)c(OC)cc1I; assay: as §1; summary of the method: as §2
# [4] = substrate: COc1cc(C(F)(F)F)c(OC)cc1CC(C)N; assay: (§3) The maximum responses of [3H]- inositol monophosphate accumulation in cells expressing the 5-hydroxytryptamine 2A receptor
# [5] = substrate: COc1cc(C(F)(F)F)c(OC)cc1CCN; assay: as §3
# [6] = substrate: COc1cc(CC(C)N)c(OC)cc1I; assay: as §3
Protein,Vmax [1],Vmax [2],Vmax [3],Vmax [4],Vmax [5],Vmax [6]
B1,82,80,82,,,
B2,,,,91,58,94
